# Screening data deposited in PubChem BioAssay by several laboratories.
# NF-kB neuron act – NF-kB expression increase, human neuronal cells; NF-kB reporter expression; stronger effect = higher value; fold change at 12.5 µM; actives 1.6% (n = 190,000); in the data active = fold change above about 3.3
# STAT1 act – activators of IFN-gamma induced STAT1 signaling; NIH 3T3 STAT1-luciferase reporter, luminescence; 100% = IFN-gamma alone, no compound; activation (% of control), % at 5.5 µM; actives 2.6% (n = 200,000);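 active = activation above the screen-wide mean activation plus 3 SD, cut at about 130% in these data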;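 note: raw ratio to IFN-gamma control signal so 100% means no change and 0% no light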
# Pf gametocyte – inhibitors of late stage P. falciparum gametocyte viability; P. falciparum stage V gametocytes, ATP luminescence, 24 h; inhibition, % at 10.9 µM; actives 0.065% (n = 150,000); AID 743093;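 active = inhibition above the mean plus 3 SD of compounds within the control limits, set per campaign, cut at about 38% in these data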;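 note: 0% = DMSO wells and 100% = medium only without gametocytes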
# STAT3 act – STAT3 signaling activation | actives 0.91% (n = 190,000) | activation (% of control), % at 5.6 µM | U3A cells, IL-6 STAT3-luciferase reporter, luminescence; 100% = signal with IL-6 EC80 alone;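 active = activation above the screen-wide mean of compound activation plus 3 SD, cut at about 130% in these data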;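 note: 0% = background luminescence of wells with medium and substrate only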
#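 Test system: STAT3-luciferase reporter U3A cells; Detection: reporter luminescence signal; Times: 1 h compound pre-exposure, 6 h IL-6 stimulation, 37 °C; Benchmarks: IL-6-only high control; Also added: IL-6 stimulus at 33 ng/mL final.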
# STAT1 blocker – reduces IFN-gamma driven STAT1 reporter signal | NIH 3T3 STAT1-luciferase reporter, luminescence | AID 920 | actives 0.35% (n = 200,000) | inhibition, % at 5.5 µM;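 active = inhibition above a set limit, the mean inhibition across all tested compounds plus 3 SD, cut at about 34% in these data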;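 note: 0% = IFN-gamma with DMSO and 100% = IFN-gamma with 300 µM nifuroxazide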
# APP 5'UTR act – APP 5'UTR luciferase reporter activation. SH-SY5Y APP 5'UTR luciferase reporter, luminescence; zero percent = DMSO vehicle wells. actives 1% (n = 190,000). activation, % at 2 µM;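 active = activation above a set limit, based on mean plus 3 SD of controls, cut at about 140% in these data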
# * hit, by the source's call; . = no result given. Sampled rows, rich in hits. Any-hit rate of the full collection: about 3.9%.
SMILES,NF-kB neuron act,STAT1 act,Pf gametocyte,STAT3 act,STAT1 blocker,APP 5'UTR act
COc1ccccc1Oc1ccc(N/C=C/C(=O)c2ccc(C)o2)cc1,1.7,132.1*,4.5,98.5,-34.5,92.9
CC1=C(C)/C(=N\OS(=O)(=O)c2ccc(C)cc2)C=CC1=O,1.85,98.6,11.6,112.0,1.5,-90.4
COC(=O)CCC(=O)N1CCCC(N2CCN(c3cccc(C(F)(F)F)c3)CC2)C1 (stereo not given),.,.,-3.8,.,.,.
CC(=Nc1ccccc1O)c1sc2ccccc2c1O,.,.,-20.9,.,.,.
N#Cc1ccccc1NC(=O)c1ccc(-c2ccccc2Cl)o1,2.09,137.8*,.,94.4,-45.8,45.3
COc1ccc(CNC(=S)Nc2ccccc2)cc1,.,.,3.2,.,.,.
Cc1cc(NC(=O)c2c(Br)c(C)nn2C)no1,1.02,93.1,.,73.1,7.8,14.7
COc1ccc(OCCN2C(=O)NC3(CCc4ccccc4C3)C2=O)cc1 (stereo not given),0.98,95.1,.,93.8,5.4,-6.5
O=C1c2ccccc2C(=O)C1c1ccccn1,.,.,-12.5,.,.,.
CCC1Nc2ncnc(N3CCN(c4ccccc4)CC3)c2N(Cc2ccc(Br)cc2)C1=O (stereo not given),.,.,9.0,.,.,.
CN(C)CCNC(=S)Nc1ccc(-c2nc3ccccc3[nH]2)cc1,3.7*,101.8,.,88.8,-1.6,162.9*
Clc1ccc(N2CCN(c3cnc4ccccc4n3)CC2)cc1,2.11,122.1,.,83.3,-23.4,-4.0
O=C(Nc1ccccc1)[C@@H]1CC=C[C@@H]2CCN(Cc3ccc(Cl)c(Cl)c3)C(=O)[C@@H]21,.,.,15.5,.,.,.
c1ccc2sc(NN=C3CCCCCC3)nc2c1,2.94,66.4,-0.6,40.1,34.3*,149.1*
CC(C)c1ccc(O)c(C(=O)c2cnn(-c3ccccc3)c2)c1,.,.,-0.8,.,.,.
CCCc1nc2sc3ccccc3c(=O)c2c(=O)n1Cc1ccc(OC)cc1,.,.,12.1,.,.,.
Cc1oc(CSCC2CCCO2)cc1C(=O)O (stereo not given),1.13,148.2*,.,102.8,-52.3,13.4
CC(=O)Nc1ccc2ccccc2c1,1.71,99.0,.,105.6,1.0,-5.4
Cc1cc(C(=O)COC(=O)c2ccccc2O)c(C)n1Cc1cccs1,0.23,31.4,15.6,13.8,74.7*,7.6
Nc1nnc(SCc2coc(-c3ccc(Cl)cc3)n2)s1,1.91,142.7*,-2.7,96.0,-47.1,46.3
O=c1c2ccccc2ncn1CCOCCOc1ccc([N+](=O)[O-])cc1,1.11,129.1*,.,94.8,-35.3,-4.6
CCc1nnc(NC(=O)C2COc3ccccc3O2)s1 (stereo not given),2.24,113.9,6.5,103.6,-15.1,49.7
CCc1ccc(C2c3[nH]c4ccccc4c3CCN2C(=O)CNC(N)=O)cc1 (stereo not given),1.07,97.9,7.4,122.2,0.1,-1.3
Cc1cc(N2CCC(C)CC2)n2nc(C)c(-c3ccccc3)c2n1,1.07,97.9,.,107.3,2.3,-4.0
O=C(/C=C/Nc1ccc(F)c(F)c1)c1ccc(Br)cc1,8.07*,141.1*,-25.6,97.2,-43.6,163.4*
SMILES,NF-kB neuron act,STAT1 act,Pf gametocyte,STAT3 act,STAT1 blocker,APP 5'UTR act
O=C(Nc1ccc(Cl)cc1Cl)c1cc2ccccc2o1,.,.,13.8,.,.,.
O=C(Nc1ccccn1)c1sc2cccc(F)c2c1Cl,5.67*,84.4,10.4,71.6,15.2,179.2*
C/C(=N\Nc1ccc(Cl)c(C(=O)O)c1)c1ccc2c(c1)OCO2,1.93,130.9*,-6.5,108.1,-33.9,22.4
Cc1nn(C(=O)c2ccco2)c(C)c1Br,1.16,97.4,.,96.9,2.9,2.6
CC(=O)Nc1ccc(SCC(=O)c2cc(C)n(-c3ccccc3F)c2C)cc1,0.51,145.1*,.,54.6,-50.7,78.1
CCOC(=O)C/C(C)=N/NC(=O)Nc1ccccc1,1.13,131.4*,11.4,110.9,-34.4,24.9
O=C(CC(SCCO)c1ccc2c(c1)OCO2)c1cccs1 (stereo not given),3.19,131.5*,.,107.6,-34.4,69.5
COC(=O)CCSCC(=O)Nc1ccc(C)c(S(=O)(=O)N2CCCCC2)c1,.,.,21.5,.,.,.
CCc1ccc(C2c3[nH]c4ccccc4c3CCN2C(=O)CN2CCN(CC)CC2)cc1 (stereo not given),0.67,93.6,-17.0,134.3*,5.0,-2.2
CCOC(=O)c1ccc(NC(=O)CN2CCN(Cc3ccccc3)CC2)cc1,1.31,96.2,.,105.0,2.2,7.8
CCCc1cc(C(=O)Nc2ccccc2C(=O)OC)no1,1.18,106.9,.,107.8,-7.7,-9.6
O=C(Nc1cccnc1)c1cccnc1,0.93,97.3,.,102.6,1.2,6.3
CNS(=O)(=O)c1cccc(C(=O)OCC(=O)Nc2ccc(-c3nc4ccc(C)cc4s3)cc2)c1,1.02,73.1,.,46.0,28.0,167.1*
Clc1cc(Cl)c2nc(N3CCCC3)sc2c1,.,126.5,.,100.8,-29.0,27.9
Cc1ccc(N=Nc2c(N)nn3c(N)c(C#N)c(C)nc23)cc1,0.94,129.1*,-8.8,73.9,-33.7,-7.1
CNC(=O)CSc1nc2cccnc2n1-c1ccc(F)cc1,.,.,4.3,.,.,.
CCOC(=O)c1nn(-c2ccc3ccccc3c2)cc1O,2.34,102.8,9.1,88.9,-2.3,47.4
Cc1cccc(-c2noc(-c3ccc(Cl)cc3[N+](=O)[O-])n2)c1,5.34*,108.7,-8.0,114.7,-9.8,177.6*
O=C(NN=C1C2CC3CC(C2)CC1C3)c1ccncc1,1.04,104.2,.,98.2,-4.7,-12.4
CN=C1S/C(=C\c2cn(CC(=O)OC)c3ccccc23)C(=O)N1C,1.03,108.7,-3.3,134.9*,-9.4,-4.2
Cc1n(CC(O)COC2CCCCC2)c2ccccc2[n+]1C (stereo not given),1.05,109.2,.,100.1,-4.5,.
CCOc1ccc(-c2[nH]ncc2-c2csc(C)n2)c(O)c1,1.03,100.4,-6.5,99.0,-0.4,13.7
Cc1cc(C)cc(SCc2noc(C(=O)NCCC(C)C)c2C(=O)NCCC(C)C)c1,.,.,3.5,.,.,.
Oc1ccc(Cl)cc1C=Nc1ccc(Br)cc1,1.21,97.4,-12.6,107.9,1.9,-8.0
CCC/C(C(=O)NCCO)=C1/c2ccccc2C(=O)N1c1ccccc1,.,.,-36.9,.,.,.
SMILES,NF-kB neuron act,STAT1 act,Pf gametocyte,STAT3 act,STAT1 blocker,APP 5'UTR act
CCc1ccc(NC(=O)COc2ccc(F)cc2C(=O)c2cnn(-c3ccccc3)c2)cc1,1.16,129.9*,-5.5,132.9,-32.9,49.5
COc1ccc(-c2cc(=Nc3ccc(C(=O)O)cc3)c3cc(C)ccc3o2)cc1,3.03,116.6,.,91.0,-20.4,209.4*
CN(C)C1=NCCN1CCc1ccccc1,.,.,-24.7,.,.,.
CC(C)=CC(=O)OCc1cc([N+](=O)[O-])cc2c1OCOC2,0.91,138.0*,10.9,123.1,-45.8,43.2
Nc1nc(Nc2ccc(Cl)cc2Cl)nc(C(F)(F)F)n1,1.9,140.2*,-6.6,109.2,-43.6,-0.5
CC(=O)c1c(C)cc(C)c(CSc2ccccn2)c1C,.,.,-10.6,.,.,.
COc1ccc(-n2ncc3c(N4CCC(C(N)=O)CC4)ncnc32)cc1,3.77*,131.8*,-4.3,120.7,-34.8,101.9
